Experimental findings from ChEMBL document CHEMBL3808288, “Identification and in Vivo Evaluation of Liver X Receptor β-Selective Agonists for the Potential Treatment of Alzheimer's Disease” (J Med Chem, 2016) are described below.

Activity calls are given as the source filed them. The rule behind the calls is not given here.

Data set [1] concerns Rattus norvegicus. Briefly: Increase in amyloid beta level in CSF of Wistar Han rat at 100 mg/kg, sc dosed for 4 days by western blotting method. The class given is functional, organism-based. In a few lines:
(§1)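 Rats were dosed subcutaneously for 4 days, and apoE and Aβ were then measured in CSF.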
(In general: A western blot detects proteins with antibodies after separation by electrophoresis.)

Data set [2] relates to Mus musculus. Kind of data set: Activation of LXR in Tg2576 transgenic mouse assessed increase in soluble apoE level in brain at 50 mg/kg, sc dosed for 3 weeks. In kind it is functional, organism-based. In a few lines: (§2)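 12-month-old Tg2576 mice were dosed subcutaneously for three weeks. Brain was assayed for ABCA1 protein, soluble apoE and DEA-soluble Aβ, and plasma and liver were assayed for triglycerides. Groups were compared with vehicle by ANOVA.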

For a further data set, the system named is Rhesus monkey. Briefly: Increase in apoE level in CSF of rhesus monkey at 10 and 20 mg/kg, po administered for 2 weeks by apoE ELISA relative to control. In kind it is functional, Macaca mulatta. The method, boiled down: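 Rhesus monkeys were dosed orally once daily for 2 weeks after randomisation on baseline lipids, liver enzymes and liver fat. CSF was taken by lumbar puncture at baseline and at trough after the last dose, and apoE was measured against baseline.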
Background: In an ELISA, binding on a coated surface is turned into a signal by an enzyme label.

A short description of data set [3]: Oral bioavailability in rat. The note with it: in vivo. The class given is ADME, organism-based.
Data set [4] concerns Rattus norvegicus. Kind of data set: Increase in apoE level in CSF of Wistar Han rat at 100 mg/kg, sc dosed for 4 days by western blotting method. In kind it is functional, organism-based. In a few lines:
as §1

The test system of the next data set is P-gp. Briefly: Efflux ratio in MDCK cells expressing human P-gp assessed as ratio of permeability across basolateral to apical side over apical to basolateral side. In kind it is ADME, cell-based, Canis lupus familiaris. The note with it: dog, MDCK-MDR1.
Data set [5] concerns Rattus norvegicus. Kind of data set: Toxicity in Wistar Han rat assessed as change in plasma triglyceride level at 100 mg/kg, sc dosed for 4 days […]. In kind it is organism-based. The following applies: in vivo, 96 h.
In data set [6] the target is T1, Oxysterols receptor LXR-beta (Homo sapiens) (UniProt P55055).
T1 sequence (whole entry): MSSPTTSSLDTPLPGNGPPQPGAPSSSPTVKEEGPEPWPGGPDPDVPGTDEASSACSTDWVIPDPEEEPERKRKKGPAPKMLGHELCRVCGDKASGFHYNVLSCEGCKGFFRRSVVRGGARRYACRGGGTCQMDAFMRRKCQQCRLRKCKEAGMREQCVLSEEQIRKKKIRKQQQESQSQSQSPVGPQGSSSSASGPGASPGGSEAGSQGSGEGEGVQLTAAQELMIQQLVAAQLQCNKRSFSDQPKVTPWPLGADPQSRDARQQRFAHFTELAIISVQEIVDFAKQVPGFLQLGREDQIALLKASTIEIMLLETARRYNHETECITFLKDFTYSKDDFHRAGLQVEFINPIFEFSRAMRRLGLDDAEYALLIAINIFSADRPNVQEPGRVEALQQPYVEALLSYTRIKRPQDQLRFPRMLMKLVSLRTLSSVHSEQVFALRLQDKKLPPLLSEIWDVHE
Briefly: Agonist activity at GST-tagged LXRbeta-LBD (unknown origin) by LanthaScreen TR-FRET liver X receptor coactivator assay relative to T1317. The method, boiled down: (§3)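 Cofactor recruitment assay using the ligand binding domains of LXRβ or LXRα. The read-out was EC50 and Emax, with Emax relative to a full agonist control.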
A general note: TR-FRET usually uses a lanthanide donor and a delayed reading to cut background.

Data set [7] is described as follows: Clearance in rat. The note with it: in vivo. In kind it is ADME, organism-based.
Data set [8] deals with Rattus norvegicus. Briefly: Toxicity in Wistar Han rat assessed as change in liver triglyceride level at 100 mg/kg, sc dosed for 4 days […]. The following applies: in vivo, 96 h. In kind it is organism-based.
Data set [9] addresses T2, Oxysterols receptor LXR-alpha (Homo sapiens) (UniProt Q13133).
T2 sequence (whole entry): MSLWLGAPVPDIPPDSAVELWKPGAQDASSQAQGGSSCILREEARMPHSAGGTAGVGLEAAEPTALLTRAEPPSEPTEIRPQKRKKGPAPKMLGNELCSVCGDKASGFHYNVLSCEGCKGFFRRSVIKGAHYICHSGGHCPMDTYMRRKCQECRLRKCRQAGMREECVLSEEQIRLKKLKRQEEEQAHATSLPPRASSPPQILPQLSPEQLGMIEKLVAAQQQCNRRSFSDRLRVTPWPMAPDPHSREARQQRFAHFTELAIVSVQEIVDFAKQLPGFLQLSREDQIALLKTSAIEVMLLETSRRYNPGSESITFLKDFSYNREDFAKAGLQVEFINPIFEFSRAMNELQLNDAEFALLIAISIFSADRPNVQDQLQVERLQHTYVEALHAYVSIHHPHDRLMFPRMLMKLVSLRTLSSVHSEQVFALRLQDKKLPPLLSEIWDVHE
Briefly: (§4) Partial agonist activity at GST-tagged LXRalpha-LBD (unknown origin) by LanthaScreen TR-FRET liver X receptor coactivator assay. In a few lines: as §3

In data set [10] the target is T3, Oxysterols receptor LXR-alpha (Homo sapiens, UniProt Q13133).
T3 sequence (Q13133 whole entry): T2 sequence (whole entry)
The description is as §4. The method, boiled down:
as §3

The subject of data set [11] is Mus musculus. Briefly: Toxicity in Tg2576 transgenic mouse assessed as change in plasma triglyceride level at 50 mg/kg, sc dosed for 3 weeks. The class given is organism-based. The following applies: in vivo, 504 h. In a few lines:
as §2

The subject of data set [12] is Mus musculus. Briefly: Reversal of hyperlocomotary behavior in Tg2576 transgenic mouse at 50 mg/kg, sc dosed for 16 days by open field test. In kind it is functional, organism-based. The method, boiled down:
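Mice from the three-week subcutaneous study were tested in the open field for locomotor activity after 16 days of dosing. Wild-type mice were included for comparison.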

`CC(C)[C@@](O)(C(=O)N1CCC(C2CCN(c3ccc(C(=O)N(C)C)c(Cl)c3)CC2)CC1)C(F)(F)F`: the result in the data set on Rattus norvegicus [1], in the data set on Mus musculus [2], with Rattus norvegicus [4] and in the data set with Mus musculus [12] was Active. Also, the “fold change (FC)” value with Rhesus monkey is on record as 3. Besides, the bioavailability in [3] is 71%. Also, in the data set with P-gp, the efflux ratio was 0.6. In addition, the Activity entry in the data set with Rattus norvegicus [5], in the data set on Rattus norvegicus [8] and in the data set with Mus musculus [11] was “Non-toxic” throughout. Also, the Emax in [6] turned out to be 103%; in data set [9], 49%. This compound also displayed a clearance in [7] of 87 mL/min/kg. For the same compound, the midpoint of the response in data set [10], the EC50, lay at 1900 nM.

Usually bioavailability stands for the share of a dose that reaches the circulation, judged against a reference dose that is usually intravenous. As usually defined, the efflux ratio is a quotient of directional permeabilities that is used to spot active efflux. As usually defined, the Emax is the size of the effect at its maximum, as opposed to the concentration needed. Broadly, the clearance is the volume of plasma or blood freed of the substance per unit of time. Usually EC50 stands for the midpoint of the concentration-response curve.
